Laboratory results taken from ChEMBL document CHEMBL1140923, “Discovery of imidazo[1,2-b]thiazole derivatives as novel SIRT1 activators” (J Med Chem, 2009).
pIC50: −log10 of the molar value. The source made the active and inactive calls. The calls are words filed in the database; no cut-off is given here.

Columns and labels:
[1] = Terminal half life in C57BL/6 mouse at 100 mg/kg, po or 10 mg/kg, iv; type: ADME, organism-based; settings: in vivo, read-out: beta t1/2 (converted)
How it was run: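 Male C57BL/6 mice (18-22 g; 3 per dose group per time point), given 100 mg/kg po as the hydrochloride salt in 2% HPMC + 0.2% DOSS, or 10 mg/kg iv by tail vein in 10% ethanol/40% polyethylene glycol/50% H2O. Plasma was taken at 5, 30, 120 and 360 min after dosing and drug levels were measured.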

[2] = Cmax in Sprague-Dawley rat at 100 mg/kg, po or 10 mg/kg, iv; type: ADME, organism-based; settings: in vivo
How it was run: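 Male Sprague-Dawley rats (250 g, 3 per dose group) received 100 mg/kg by oral gavage in 2% HPMC + 0.2% DOSS, or 10 mg/kg iv by tail vein in 10% ethanol/40% PEG/50% H2O. Blood was drawn at 0.033-24 h postdose for drug levels.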

Mus musculus [3] = test: Antidiabetic activity in ob/ob mouse model assessed as reduction of fasting blood glucose level at 100 mg/kg, po daily once after 1 week relative to control; type: functional, organism-based; design: dose 100 mg/kg
How it was run: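 ob/ob mice received at 6 weeks of age were kept on a 60%-fat diet from at least 1 week before the study. They were sorted by body weight and glucose, then gavaged once daily with 100 mg/kg or vehicle (2% HPMC + 0.2% DOSS). Fasting blood glucose was measured. Analysis by one-way ANOVA with Dunnett's test.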

Mus musculus [4] = test: Antidiabetic activity in diet-induced obesity C57BL/6 mouse model assessed as reduction of plasma insulin level at 100 mg/kg, po daily once after 10 weeks; type: functional, organism-based; design: dose 100 mg/kg
How it was run: (§1)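 Male C57BL/6 mice were fed a 60%-fat diet from 9 weeks of age until about 40 g, in groups of 6-10. They were dosed by oral gavage once daily in 2% HPMC + 0.2% DOSS, with 29 at 100 mg/kg and rosiglitazone at 5 mg/kg, alongside vehicle groups on lean and high-fat diet. Fed glucose was read at weeks 2, 4, 6, 8 and 10. Clinical chemistry and hematology were also measured. Analysis by ANOVA.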

Mus musculus [5] = test: Antidiabetic activity in C57BL/6 mouse assessed as overt sign of hypoglycemia at 100 mg/kg, po daily once after 10 weeks; type: functional, organism-based; design: dose 100 mg/kg
How it was run: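 Lean chow-fed mice were dosed 100 mg/kg po daily in 2% HPMC + 0.2% DOSS for 10 weeks and watched for overt hypoglycemia.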

Mus musculus [6] = test: Toxicity in diet-induced obesity C57BL/6 mouse model assessed as red blood count at 100 mg/kg, po daily once for 10 weeks; type: organism-based; design: dose 100 mg/kg, route oral; settings: in vivo, 1680 h; how it was run: as §1
Rattus norvegicus [7] = test: Antidiabetic activity in genetic Zucker fa/fa rat model assessed as increase in glucose infusion rate at 100 mg/kg, po daily once after 4 weeks by hyperinsulinemic-euglycemic clamp; type: functional
How it was run: (§2)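 Zucker fa/fa rats, cannulated 5 days beforehand and fasted 8 h, underwent the clamp after 4 weeks of dosing. [3-3H]glucose tracer was primed and infused, then insulin 25 (mU/kg)/min was started. Variable 50% dextrose held blood glucose at 100 mg/dL over 120 min, with tracer specific activity sampled at 110 and 120 min.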

Rattus norvegicus [8] = test: Antidiabetic activity in genetic Zucker fa/fa rat model assessed as increase in glucose disposal rate at 100 mg/kg, po daily once after 4 weeks by hyperinsulinemic-euglycemic clamp; type: functional; how it was run: as §2
[9] = molecular target: T1, Muscarinic acetylcholine receptor M1 (Homo sapiens, UniProt P11229); test: Inhibition of muscarinic M1 receptor
T1 sequence (P11229 whole entry): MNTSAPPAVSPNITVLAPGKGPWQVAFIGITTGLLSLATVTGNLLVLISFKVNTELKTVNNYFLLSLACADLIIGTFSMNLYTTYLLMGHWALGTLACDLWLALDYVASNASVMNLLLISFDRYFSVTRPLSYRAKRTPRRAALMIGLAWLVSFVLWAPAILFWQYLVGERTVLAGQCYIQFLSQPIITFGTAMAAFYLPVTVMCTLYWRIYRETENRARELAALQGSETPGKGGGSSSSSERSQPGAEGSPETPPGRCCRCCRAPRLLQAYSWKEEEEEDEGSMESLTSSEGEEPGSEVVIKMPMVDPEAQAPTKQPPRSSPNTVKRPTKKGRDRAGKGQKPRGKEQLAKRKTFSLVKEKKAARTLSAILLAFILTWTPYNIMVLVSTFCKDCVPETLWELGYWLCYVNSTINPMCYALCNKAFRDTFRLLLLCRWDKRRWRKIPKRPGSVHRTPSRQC

[10] = molecular target: Sodium-dependent noradrenaline transporter (Homo sapiens, UniProt P23975); test: Inhibition of norepinephrine transporter
Salmonella typhimurium [11] = test: Mutagenic activity in Salmonella Typhimurium TA98 in absence of S9 activation; type: toxicity, organism-based; settings: salmonella enterica subsp. enterica serovar typhimurium
Salmonella typhimurium [12] = test: Mutagenic activity in Salmonella Typhimurium TA100 in absence of S9 activation; type: toxicity, organism-based; settings: salmonella enterica subsp. enterica serovar typhimurium
Mus musculus [13] = test: Antidiabetic activity in diet-induced obesity C57BL/6 mouse model assessed as reduction of fed blood glucose level at 100 mg/kg, po daily once relative to control

Chain of Sodium-dependent noradrenaline transporter (P23975 whole entry): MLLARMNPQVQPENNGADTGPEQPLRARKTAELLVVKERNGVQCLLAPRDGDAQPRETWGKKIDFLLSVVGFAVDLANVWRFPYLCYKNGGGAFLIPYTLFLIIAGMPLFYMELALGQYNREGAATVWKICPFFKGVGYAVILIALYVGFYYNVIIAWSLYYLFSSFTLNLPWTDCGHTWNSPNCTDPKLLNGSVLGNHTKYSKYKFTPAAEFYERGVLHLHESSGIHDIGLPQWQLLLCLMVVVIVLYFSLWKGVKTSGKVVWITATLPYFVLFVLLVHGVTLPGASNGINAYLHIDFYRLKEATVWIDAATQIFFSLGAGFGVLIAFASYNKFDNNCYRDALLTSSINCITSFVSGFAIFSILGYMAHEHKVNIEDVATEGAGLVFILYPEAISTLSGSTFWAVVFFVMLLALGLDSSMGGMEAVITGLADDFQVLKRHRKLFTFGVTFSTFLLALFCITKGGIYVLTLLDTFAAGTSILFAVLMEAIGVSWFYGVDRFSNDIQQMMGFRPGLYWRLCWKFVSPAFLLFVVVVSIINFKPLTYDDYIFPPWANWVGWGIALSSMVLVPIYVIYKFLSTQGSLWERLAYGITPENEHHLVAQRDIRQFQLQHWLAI

half-life [1]: 5 h
Cmax [2]: 320 nM
pIC50 [9]: 5.10
pIC50 [10]: 5.61
Compound: O=C(Nc1ccccc1-c1cn2c(CN3CCNCC3)csc2n1)c1cnc2ccccc2n1
Activity (Mus musculus [3]): Active
Activity (Mus musculus [4]): Active
Activity (Mus musculus [5]): inactive
Activity (Mus musculus [6]): Active
Activity (Rattus norvegicus [7]): 35%
Activity (Rattus norvegicus [8]): 20%
Activity (Salmonella typhimurium [11]): Non-toxic
Activity (Salmonella typhimurium [12]): Non-toxic
Activity (Mus musculus [13]): Active
